Measurements: ChEMBL document CHEMBL1138606, “The discovery of tropane derivatives as nociceptin receptor ligands for the management of cough and anxiety” (Bioorg Med Chem Lett, 2009)
pEC50, pKi: −log10 of the molar value.

Key:
Nociceptin receptor [1] = molecular target: T1, Nociceptin receptor (Homo sapiens, UniProt P41146); experiment: Displacement of [125I][Tyr14]nociceptin from human cloned NOP receptor expressed in CHO cells; assay type: cell-based
[2] = molecular target: T2, Nuclear receptor subfamily 1 group I member 2 (Homo sapiens, UniProt O75469); experiment: Activity at human PXR assessed as induction of CYP3A4 activity in human hepatocytes at 1 uM relative to rifampicin; assay type: cell-based, Hepatocyte
T2 sequence (O75469 whole entry): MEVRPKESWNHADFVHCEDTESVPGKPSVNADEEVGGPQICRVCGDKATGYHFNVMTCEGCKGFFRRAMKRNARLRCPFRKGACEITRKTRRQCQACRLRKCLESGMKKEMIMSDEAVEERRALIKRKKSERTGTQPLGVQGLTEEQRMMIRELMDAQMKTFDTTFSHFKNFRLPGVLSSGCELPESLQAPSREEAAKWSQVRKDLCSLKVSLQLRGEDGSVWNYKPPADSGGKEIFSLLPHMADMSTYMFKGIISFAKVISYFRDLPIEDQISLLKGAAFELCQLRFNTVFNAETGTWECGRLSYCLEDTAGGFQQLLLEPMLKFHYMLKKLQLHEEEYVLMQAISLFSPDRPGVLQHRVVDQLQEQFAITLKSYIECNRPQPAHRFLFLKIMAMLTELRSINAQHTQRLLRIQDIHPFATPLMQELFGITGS

Mu-type opioid receptor [3] = molecular target: T3, Mu-type opioid receptor (Homo sapiens, UniProt P35372); experiment: Displacement of [3H]diprenorphine from human mu opioid receptor expressed in CHO cells; assay type: cell-based
Mu-type opioid receptor [4] = molecular target: T3, Mu-type opioid receptor; experiment: Binding affinity to human mu opioid assessed as stimulation of GDP-induced [35S]GTPgammaS binding at 10 uM; assay type: functional
Procedure, shortened: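 Agonist function read as enhancement of [35S]GTPγS binding to receptor-expressing membranes in the presence of GDP. Percent stimulation is given at 10 µM test compound. Values are means of at least 2–3 experiments.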

Nociceptin receptor [5] = molecular target: T1, Nociceptin receptor; experiment: Agonist activity at human NOP assessed as stimulation of GDP-induced [35S]GTPgammaS binding; assay type: functional
Procedure, shortened: (§1)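 Functional agonism measured as enhancement of [35S]GTPγS binding in the presence of GDP, using membranes from cells transfected with the receptor. Values are means of 2–3 experiments.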

Mu-type opioid receptor [6] = molecular target: T3, Mu-type opioid receptor; experiment: Agonist activity at human mu opioid assessed as stimulation of GDP-induced [35S]GTPgammaS binding; assay type: functional; procedure, shortened: as §1
Nociceptin receptor [7] = molecular target: T1, Nociceptin receptor; experiment: Agonist activity at human NOP assessed as stimulation of GDP-induced [35S]GTPgammaS binding at 10 uM; assay type: functional
Procedure, shortened: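 Functional agonism measured as enhancement of [35S]GTPγS binding in the presence of GDP, using membranes from cells transfected with the receptor. […] Values are means of 2–3 experiments.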

T3 sequence (P35372 whole entry): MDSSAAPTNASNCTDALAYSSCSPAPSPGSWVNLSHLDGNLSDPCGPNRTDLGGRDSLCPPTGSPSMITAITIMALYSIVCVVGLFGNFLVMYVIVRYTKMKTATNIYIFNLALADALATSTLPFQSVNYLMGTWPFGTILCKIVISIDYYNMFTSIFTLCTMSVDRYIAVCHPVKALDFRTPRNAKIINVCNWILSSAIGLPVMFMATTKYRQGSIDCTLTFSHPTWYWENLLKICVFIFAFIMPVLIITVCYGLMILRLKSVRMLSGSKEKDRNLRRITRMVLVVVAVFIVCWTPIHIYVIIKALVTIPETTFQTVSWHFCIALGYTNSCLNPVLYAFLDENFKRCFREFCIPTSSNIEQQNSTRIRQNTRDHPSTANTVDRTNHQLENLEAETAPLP
T1 sequence (P41146 whole entry): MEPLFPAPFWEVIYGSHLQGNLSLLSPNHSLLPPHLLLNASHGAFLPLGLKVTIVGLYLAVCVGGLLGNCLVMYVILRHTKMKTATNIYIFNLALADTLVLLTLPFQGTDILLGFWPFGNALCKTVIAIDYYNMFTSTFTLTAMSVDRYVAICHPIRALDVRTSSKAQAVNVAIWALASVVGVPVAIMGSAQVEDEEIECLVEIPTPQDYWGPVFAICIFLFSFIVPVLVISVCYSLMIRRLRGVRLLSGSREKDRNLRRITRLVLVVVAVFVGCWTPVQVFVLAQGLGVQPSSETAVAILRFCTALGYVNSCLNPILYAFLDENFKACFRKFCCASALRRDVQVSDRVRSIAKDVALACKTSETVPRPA

Structure (SMILES)	pKi (Nociceptin receptor [1])	pKi (Mu-type opioid receptor [3])	also measured
NC(=O)C1(c2ccc(OC(F)(F)F)cc2)CC2CCC(C1)N2C(c1ccccc1Cl)c1ccccc1Cl (stereo unspecified)	6.55		Ratio [2]: 0.1
OC1(c2cccnn2)CC2CCC(C1)N2C(c1ccccc1Cl)c1ccccc1Cl (stereo in doubt; 12c)	5.42		
NC(=O)C1(c2ccc(Cl)cc2)CC2CCC(C1)N2C(c1ccccc1Cl)c1ccccc1Cl (stereo unspecified)	7.51	7.26	Ratio [2]: 0.05
Cc1ccc(C(c2ccccc2Cl)N2C3CCC2CC(O)(C2CCNC2=O)C3)c(Cl)c1 (stereo unspecified)	8.44	6.11	Activity (Mu-type opioid receptor [4]): 60%; pEC50 (Nociceptin receptor [5]): 7.32
COCCNC(=O)C1(c2ccccc2)CC2CCC(C1)N2C(c1ccccc1Cl)c1ccccc1Cl (stereo unspecified)	8.09	7.22	Ratio [2]: 2.35
COC(=O)NC1(c2ccccc2)CC2CCC(C1)N2C(c1ccccc1Cl)c1ccccc1Cl (stereo unspecified)	8.22	6.24	pEC50 (Nociceptin receptor [5]): 7.27; pEC50 (Mu-type opioid receptor [6]): 6.11
OC1CC2CCC(C1)N2C(c1ccccc1Cl)c1ccccc1Cl (stereo in doubt; 12a)	5.96		
OC1(c2ccccc2)CC2CCCC(C1)N2C(c1ccccc1)c1ccccc1 (stereo unspecified)	8.12	6.29	Activity (Nociceptin receptor [7]): 101%
C[C@@H]1CN(C(c2ccccc2)c2ccccc2)CC[C@@]1(O)c1ccccc1	6.85	6.13	Activity (Nociceptin receptor [7]): 70%
Cc1ccc(C(c2ccccc2Cl)N2C3CCC2CC(O)(c2ccncn2)C3)c(Cl)c1 (stereo unspecified)	8.28	6.27	pEC50 (Nociceptin receptor [5]): 7.30; pEC50 (Mu-type opioid receptor [6]): 5.77
OC1(c2cccnn2)CC2CCC(C1)N2C(c1ccccc1Cl)c1ccccc1Cl (stereo in doubt; 11c)	8.00	6.33	
OC1(c2cncs2)CC2CCC(C1)N2C(c1ccccc1Cl)c1ccccc1Cl (stereo in doubt; 11b)	7.72	5.83	
OC1(c2cccnc2)C2CCC1CN(C(c1ccccc1Cl)c1ccccc1Cl)C2 (stereo unspecified)	6.04	5.14	
Clc1ccccc1C(c1ccccc1Cl)N1C2CCC1CC(c1ccccc1)(c1nc[nH]n1)C2 (stereo unspecified)	8.28	7.00	
CNC(=O)C1(c2ccccc2)CC2CCC(C1)N2C(c1ccccc1Cl)c1ccccc1Cl (stereo unspecified)	8.31	7.30	Ratio [2]: 1.29
OC1(c2cccnc2)CC2CCC(C1)N2C(c1ccccc1Cl)c1ccccc1Cl (stereo unspecified)	8.52	7.38	
N#CC1(c2ccccc2)CC2CCC(C1)N2C(c1ccccc1Cl)c1ccccc1Cl (stereo unspecified)	7.00		
Cc1ccc(C(c2ccccc2Cl)N2C3CCC2CC(O)(C2CCCN2Cc2ccccc2)C3)c(Cl)c1 (stereo unspecified)	7.85	5.81	
FCC1(c2ccccc2)CC2CCC(C1)N2C(c1ccccc1Cl)c1ccccc1Cl (stereo unspecified)	5.50		
Cc1ccnc(C2(O)CC3CCC(C2)N3C(c2ccccc2Cl)c2ccc(C)cc2Cl)c1 (stereo unspecified)	8.14	6.15	
NC(=O)c1ccc(C2(C(N)=O)CC3CCC(C2)N3C(c2ccccc2Cl)c2ccccc2Cl)cc1 (stereo unspecified)	6.17		Ratio [2]: 0.05
O=C(O)C1(c2ccccc2)CC2CCC(C1)N2C(c1ccccc1Cl)c1ccccc1Cl (stereo unspecified)	8.52	6.91	
